Active and inactive are the calls of the source. The rule behind the calls is not given here.
Columns and labels:
[1] = Inhibition of reduced carboxymethylated kappa-casein fibril formation at 50 ug/mL measured every 5 mins after 1000 mins by thioflavin T staining-based binding assay
Method in brief: (§1)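 RCM-κ-CN (0.5 mg/mL final) in 50 mM sodium phosphate pH 7.2 with 10 µM ThT and test compound (final DMSO ≤1%), incubated at 37 °C unshaken in sealed plates. Fluorescence (ex 440/em 490 nm) was read every 5 min for 1000 min. %FFi = 100×(ΔFc−ΔFs)/ΔFc versus a 1% DMSO control. Duplicates.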

[2] = Inhibition of reduced carboxymethylated kappa-casein fibril formation measured every 5 mins after 1000 mins by thioflavin T staining-based binding assay
Method in brief: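 RCM-κ-CN fibrillation (0.5 mg/mL) at 37 °C, pH 7.2 phosphate (50 mM), 10 µM ThT, no shaking. ThT fluorescence 440/490 nm was read every 5 min over 1000 min. Duplicate samples. The positive control IC50 is the mean of four batches.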

[3] = Inhibition of reduced carboxymethylated kappa-casein fibril formation assessed as formation of shorter and stunted fibrils by transmission electron microscopy
[4] = Inhibition of reduced carboxymethylated kappa-casein fibril formation at 5 ug/mL measured every 5 mins after 1000 mins by thioflavin T staining-based binding assay; method in brief: as §1
[5] = Inhibition of reduced carboxymethylated kappa-casein fibril formation at 12.5 ug/mL measured every 5 mins after 1000 mins by thioflavin T staining-based binding assay; method in brief: as §1
[6] = Inhibition of reduced carboxymethylated kappa-casein fibril formation at 100 ug/mL measured every 5 mins after 1000 mins by thioflavin T staining-based binding assay; method in brief: as §1
[7] = Inhibition of beta amyloid (1 to 42) fibril formation at 50 ug/mL by thioflavin T staining-based binding assay
[8] = Inhibition of beta amyloid (1 to 42) fibril formation by thioflavin T staining-based binding assay
[9] = Inhibition of beta amyloid (1 to 40) fibril formation by thioflavin T staining-based binding assay
[10] = Inhibition of beta amyloid (1 to 40) fibril formation
[11] = Selectivity ratio of IC50 for reduced carboxymethylated kappa-casein fibril formation to IC50 for beta amyloid (1 to 40) fibril formation
[12] = Selectivity ratio of IC50 for reduced carboxymethylated kappa-casein fibril formation to IC50 for beta amyloid (1 to 42) fibril formation
[13] = Inhibition of reduced carboxymethylated kappa-casein fibril formation at 17 ug/mL measured every 5 mins after 1000 mins by thioflavin T staining-based binding assay; method in brief: as §1
[14] = Inhibition of beta amyloid (1 to 40) fibril formation after 24 hrs by fluorimetry
[15] = Inhibition of beta amyloid (1 to 42) fibril formation

Structure (SMILES) | inhibition [1] | IC50 [2] | inhibition [3] | IC50 [8] | IC50 [9] | further results
CC(=O)Oc1cc(OC(C)=O)c2c(=O)c(OC(C)=O)c(-c3ccc(OC(C)=O)c(OC(C)=O)c3)oc2c1 | 90% | 6800 nM | Active |  |  | 
CO/C(=C\c1ccc(OC)c(OC)c1)C(=O)c1c(O)cc(OC)cc1OC | 35% |  |  |  |  | 
COc1ccc(-c2coc3cc(O)cc(O)c3c2=O)cc1 |  |  |  |  |  | inhibition [4]: 0%
COc1ccc2c(=O)c(O)c(-c3cc(OC)c(OC)cc3CO)oc2c1 |  |  |  |  |  | inhibition [5]: 0%
O=c1c(O)c(-c2ccc(O)cc2)oc2cc(O)ccc12 |  |  |  |  |  | inhibition [4]: 0%
Oc1ccc([C@H]2Oc3cc(O)cc(O)c3C[C@H]2O)cc1 |  |  |  |  |  | inhibition [6]: 17%
O=C1c2c(O)cc(O)cc2O[C@H](c2ccc(O)c(O)c2)[C@H]1O [(+)-TAXIFOLIN] | 84% | 40100 nM |  |  |  | inhibition [7]: 57%
Oc1cc(O)c2c(c1)O[C@H](c1ccc(O)c(O)c1)[C@H](O)C2 [(-)-EPICATECHIN] | 7% |  |  | 5600 nM | 2800 nM | 
COc1ccc(-c2coc3cc(O)ccc3c2=O)cc1O [CALYCOSIN] |  |  |  |  |  | inhibition [4]: 1%; IC50 [10]: Not Active
Oc1cc(O)c2c(c1)O[C@H](c1ccc(O)c(O)c1)[C@@H](O)C2 [CIANIDANOL] | 0% |  |  | 5300 nM | 2900 nM | 
O=c1c(-c2ccc(O)cc2)coc2cc(O)ccc12 [DAIDZEIN] | 25% |  |  |  |  | IC50 [10]: Active
O=C(O[C@@H]1Cc2c(O)cc(O)cc2O[C@@H]1c1cc(O)c(O)c(O)c1)c1cc(O)c(O)c(O)c1 [EPIGALOCATECHIN GALLATE] | 100% | 3700 nM |  |  |  | Ratio IC50 [11]: 20; Ratio IC50 [12]: 10; inhibition [7]: 100%; IC50 ([10]; read-out: IC50): 180 nM
O=c1c(O)c(-c2ccccc2)oc2cc(O)cc(O)c12 [GALANGIN] | 68% | 61000 nM | Active |  |  | IC50 [10]: Not Active
O=c1c(-c2ccc(O)cc2)coc2cc(O)cc(O)c12 [GENISTEIN] | 95% | 190000 nM |  |  |  | inhibition [7]: 43%; IC50 [10]: Active
O=c1c(O)c(-c2ccc(O)cc2)oc2cc(O)cc(O)c12 [KAEMPFEROL] | 86% | 33000 nM | Active | 3200 nM | 1700 nM | Ratio IC50 [11]: 20; Ratio IC50 [12]: 10
O=c1c(O)c(-c2ccc(O)cc2O)oc2cc(O)cc(O)c12 [MORIN] | 99% | 49500 nM |  | 670 nM | 240 nM | Ratio IC50 [11]: 206; Ratio IC50 [12]: 74; inhibition [7]: 94%
O=c1c(O)c(-c2cc(O)c(O)c(O)c2)oc2cc(O)cc(O)c12 [MYRICETIN] |  |  | Active | 400 nM | 290 nM | inhibition [13]: 92%; IC50 [14]: 900 nM; IC50 [15]: 340 nM; IC50 ([10]; read-out: IC50): 200 nM
O=c1c(O)c(-c2ccc(O)c(O)c2)oc2cc(O)cc(O)c12 [QUERCETIN] | 84% | 13600 nM | Active | 720 nM | 240 nM | Ratio IC50 [11]: 20; Ratio IC50 [12]: 10; inhibition [7]: 95%
O=c1c(O)c(-c2cc(O)c(O)c(O)c2)oc2cc(O)ccc12 [ROBINETIN] |  | 13900 nM | Active |  |  | inhibition [4]: 89%
